Experimental data from ChEMBL document CHEMBL1212770, “Molecular and biochemical characterization of the natural chromosome-encoded class A beta-lactamase from Pseudomonas luteola” (Antimicrob Agents Chemother, 2010).
≈ marks a conversion by molar mass, not a printed value. Calls of active or inactive are those of the source. The calls are words filed in the database; no cut-off is given here.

How the values were obtained:
[1] = system: Pseudomonas luteola; assay: Antimicrobial activity against Pseudomonas luteola expressing blaLUT-2 to blaLUT-6 by Etest method; type: functional
[2] = system: Pseudomonas luteola; assay: Antimicrobial activity against Pseudomonas luteola LAM expressing blaLUT-1 by Etest method; type: functional
[3] = system: Pseudomonas luteola; assay: Antimicrobial activity against Pseudomonas luteola expressing blaLUT-2 to blaLUT-6 by Etest method in presence of 4 ug/ml clavulanic acid; type: functional
[4] = system: Escherichia coli; assay: Antimicrobial activity against Escherichia coli DH10B by Etest method; type: functional; conditions: K-12 DH10B
[5] = system: Escherichia coli; assay: Antimicrobial activity against Escherichia coli DH10B transfected with pBK-L3 expressing blaLUT-1 by Etest method; type: functional; conditions: K-12 DH10B
[6] = system: Escherichia coli; assay: microbe, parasite or virus in culture; conditions: K-12 DH10B
[7] = system: Escherichia coli; assay: Antimicrobial activity against Escherichia coli DH10B by Etest method in presence of 4 ug/ml clavulanic acid; type: functional; conditions: K-12 DH10B
[8] = system: Pseudomonas luteola; assay: Antimicrobial activity against Pseudomonas luteola LAM expressing blaLUT-1 by Etest method in presence of 4 ug/ml clavulanic acid; type: functional
[9] = system: Pseudomonas luteola; assay: Antimicrobial activity against Pseudomonas luteola by Etest method; type: functional
[10] = system: Pseudomonas luteola; assay: Antimicrobial activity against Pseudomonas luteola by disk diffusion method; type: functional
Outline: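 Disk diffusion panel of 32 antimicrobial drugs tested on P. luteola clinical isolates and the type strain. Isolates were identified by API-20 NE and by sequencing of PCR-amplified rrs and rpoB.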

[11] = system: Escherichia coli; assay: Antimicrobial activity against Escherichia coli DH10B transfected with pBK-L3 expressing blaLUT-1 by Etest method in presence of 4 ug/ml Tazobactam; type: functional; conditions: K-12 DH10B
[12] = system: Pseudomonas luteola; assay: Antimicrobial activity against Pseudomonas luteola LAM expressing blaLUT-1 by Etest method in presence of 4 ug/ml Tazobactam; type: functional
[13] = system: Pseudomonas luteola; assay: Antimicrobial activity against Pseudomonas luteola expressing blaLUT-2 to blaLUT-6 by Etest method in presence of 4 ug/ml Tazobactam; type: functional
[14] = system: Escherichia coli; assay: Antimicrobial activity against Escherichia coli DH10B by Etest method in presence of 4 ug/ml Tazobactam; type: functional; conditions: K-12 DH10B
[15] = system: Pseudomonas luteola; assay: Antimicrobial activity against Pseudomonas luteola LAM expressing blaLUT-1 by Etest method in presence of 2 ug/ml clavulanic acid; type: functional
[16] = system: Escherichia coli; assay: Antimicrobial activity against Escherichia coli DH10B by Etest method in presence of 2 ug/ml clavulanic acid; type: functional; conditions: K-12 DH10B
[17] = system: Escherichia coli; assay: Antimicrobial activity against Escherichia coli DH10B transfected with pBK-L3 expressing blaLUT-1 by Etest method in presence of 2 ug/ml clavulanic acid; type: functional; conditions: K-12 DH10B
[18] = system: Pseudomonas luteola; assay: Antimicrobial activity against Pseudomonas luteola expressing blaLUT-2 to blaLUT-6 by Etest method in presence of 2 ug/ml clavulanic acid; type: functional
[19] = substrate: C[C@H]1[C@H](NC(=O)/C(=N\OC(C)(C)C(=O)O)c2csc(N)n2)C(=O)N1S(=O)(=O)O; assay: (§1) Ratio of kcat/Km for Pseudomonas luteola LAM Beta-lactamase LUT-1
Outline: (§2)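 LUT-1 was purified from E. coli DH5α(pBK-L3) grown for 18 h at 37°C in 2× yeast-tryptone broth with kanamycin 20 μg/ml and amoxicillin 32 μg/ml. Purification used Q Sepharose ion exchange, then Superose 12 gel filtration, with purity checked by SDS-PAGE. Km and kcat were determined by a computerized microacidimetric method, each three times, with coefficients of variation not exceeding 15%.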

[20] = substrate: CC1(C)S[C@@H]2[C@H](NC(=O)[C@H](C(=O)O)c3ccsc3)C(=O)N2[C@H]1C(=O)O; assay: as §1; outline: as §2
[21] = substrate: CO/N=C(\C(=O)N[C@@H]1C(=O)N2C(C(=O)O)=C(COC(N)=O)CS[C@H]12)c1ccco1; assay: as §1; outline: as §2
[22] = substrate: CC1(C)S[C@@H]2[C@H](NC(=O)[C@H](N)c3ccc(O)cc3)C(=O)N2[C@H]1C(=O)O; assay: as §1; outline: as §2
[23] = substrate: CC(C)(O/N=C(\C(=O)N[C@@H]1C(=O)N2C(C(=O)[O-])=C(C[n+]3ccccc3)CS[C@H]12)c1csc(N)n1)C(=O)O; assay: as §1; outline: as §2
[24] = substrate: CO/N=C(\C(=O)N[C@@H]1C(=O)N2C(C(=O)O)=C(COC(C)=O)CS[C@H]12)c1csc(N)n1; assay: as §1; outline: as §2
[25] = substrate: CC1(C)S[C@@H]2[C@H](NC(=O)Cc3ccccc3)C(=O)N2[C@H]1C(=O)O; assay: as §1; outline: as §2
[26] = substrate: CC(=O)OCC1=C(C(=O)O)N2C(=O)[C@@H](NC(=O)Cc3cccs3)[C@H]2SC1; assay: as §1; outline: as §2
[27] = substrate: CCN1CCN(C(=O)N[C@@H](C(=O)N[C@@H]2C(=O)N3[C@@H]2SC(C)(C)[C@@H]3C(=O)O)c2ccccc2)C(=O)C1=O; assay: as §1; outline: as §2
[28] = substrate: C[C@H]1[C@H](NC(=O)/C(=N\OC(C)(C)C(=O)O)c2csc(N)n2)C(=O)N1S(=O)(=O)O; assay: (§3) Activity of Pseudomonas luteola LAM Beta-lactamase LUT-1; outline: as §2
[29] = substrate: CC1(C)S[C@@H]2[C@H](NC(=O)[C@H](C(=O)O)c3ccsc3)C(=O)N2[C@H]1C(=O)O; assay: as §3; outline: as §2
[30] = substrate: CO/N=C(\C(=O)N[C@@H]1C(=O)N2C(C(=O)O)=C(COC(N)=O)CS[C@H]12)c1ccco1; assay: as §3; outline: as §2
[31] = substrate: CC1(C)S[C@@H]2[C@H](NC(=O)[C@H](N)c3ccc(O)cc3)C(=O)N2[C@H]1C(=O)O; assay: as §3; outline: as §2
[32] = substrate: CC(C)(O/N=C(\C(=O)N[C@@H]1C(=O)N2C(C(=O)[O-])=C(C[n+]3ccccc3)CS[C@H]12)c1csc(N)n1)C(=O)O; assay: as §3; outline: as §2
[33] = substrate: CO/N=C(\C(=O)N[C@@H]1C(=O)N2C(C(=O)O)=C(COC(C)=O)CS[C@H]12)c1csc(N)n1; assay: as §3; outline: as §2
[34] = substrate: CC1(C)S[C@@H]2[C@H](NC(=O)Cc3ccccc3)C(=O)N2[C@H]1C(=O)O; assay: as §3; outline: as §2
[35] = substrate: CC(=O)OCC1=C(C(=O)O)N2C(=O)[C@@H](NC(=O)Cc3cccs3)[C@H]2SC1; assay: as §3; outline: as §2
[36] = substrate: CCN1CCN(C(=O)N[C@@H](C(=O)N[C@@H]2C(=O)N3[C@@H]2SC(C)(C)[C@@H]3C(=O)O)c2ccccc2)C(=O)C1=O; assay: as §3; outline: as §2

`CC(C)(O/N=C(\C(=O)N[C@@H]1C(=O)N2C(C(=O)[O-])=C(C[n+]3ccccc3)CS[C@H]12)c1csc(N)n1)C(=O)O` [CEFTAZIDIME] gave an MIC [1] of 0.5 µg/mL (≈ 0.915 µM), an MIC [2] of 0.5 µg/mL (≈ 0.915 µM) and an MIC [3] of 0.25 µg/mL. For the same molecule, the MIC [4] was 0.125 µg/mL (≈ 0.229 µM), the MIC [5] was 1 µg/mL (≈ 1.83 µM) and the MIC [6] was 0.5 µg/mL (≈ 0.915 µM). It also gave an MIC [7] of 0.25 µg/mL and an MIC [8] of 0.25 µg/mL.

Molecule `CC(=O)OCC1=C(C(=O)O)N2C(=O)[C@@H](NC(=O)Cc3cccs3)[C@H]2SC1` [CEPHALOTHIN] has an MIC [1] of 128 µg/mL (≈ 323 µM), an MIC [2] of 64 µg/mL (≈ 161 µM) and an MIC [4] of 4 µg/mL (≈ 10.1 µM). It also gave an MIC [5] of 32 µg/mL (≈ 80.7 µM).

For `O=C(O)c1cn(C2CC2)c2cc(N3CCNCC3)c(F)cc2c1=O` [CIPROFLOXACIN], the MIC [9] was 0.032 µg/mL (≈ 0.0966 µM).

In the case of `C[C@@H](O)[C@H]1C(=O)N2C(C(=O)O)=C(SCCNC=N)C[C@H]12` [IMIPENEM ANHYDROUS], the MIC [1] is reported as 0.25 µg/mL (≈ 0.835 µM) and the MIC [2] is reported as 0.25 µg/mL (≈ 0.835 µM).

For `CCn1cc(C(=O)O)c(=O)c2ccc(C)nc21` [NALIDIXIC ACID], the MIC [9] was 16 µg/mL (≈ 68.9 µM) and the Activity [10] was “inactive”.

Molecule `CCN1CCN(C(=O)N[C@@H](C(=O)N[C@@H]2C(=O)N3[C@@H]2SC(C)(C)[C@@H]3C(=O)O)c2ccccc2)C(=O)C1=O` [PIPERACILLIN] has an MIC [11] of 1 µg/mL, an MIC [12] of 1 µg/mL and an MIC [13] of 1 µg/mL. For the same molecule, the MIC [1] was 2 µg/mL (≈ 3.86 µM), the MIC [2] was 2 µg/mL (≈ 3.86 µM) and the MIC [4] was 1 µg/mL (≈ 1.93 µM). The MIC [5] was 8 µg/mL (≈ 15.5 µM) and the MIC [14] was 1 µg/mL.

`CC1(C)S[C@@H]2[C@H](NC(=O)[C@H](C(=O)O)c3ccsc3)C(=O)N2[C@H]1C(=O)O` [TICARCILLIN] gave an MIC [1] of 8 µg/mL (≈ 20.8 µM), an MIC [2] of 8 µg/mL (≈ 20.8 µM) and an MIC [15] of 4 µg/mL. The MIC [4] was 2 µg/mL (≈ 5.2 µM), the MIC [5] was 256 µg/mL (≈ 666 µM) and the MIC [16] was 2 µg/mL. It also gave an MIC [17] of 16 µg/mL and an MIC [18] of 2 µg/mL.

B1: Beta-lactamase (Pseudomonas luteola), Q670S6 (protein)
chain: MNVILNRRTFLLASAVVSASYSLGTLAGANRDDASFQDRLAKLEQQLNGRLGVCAIDTANGAQLGYRANERFAMNSTFKVMLASAFLARSQDEPGLLEERLTYTRADLVTYSPVTEKHVSTGMTVAELCAAGIQYSDNTAANVLMKKLGGPEAVTAFARSIGDTHFRLDRWETELNSAIPGDPRDTSTPQAMAMSLQRLALGDMLAADKQHQLQAWLKGNTTGGKRIRAGVPAGWQVGDKTGTGDYGSANDVAILWPPRRAPVVLALYSALENQQAEARNDVLADAARIVAEWVTG
Molecule B1 has a kcat/Km [19] of 0.04 s⁻¹ µM⁻¹, a kcat/Km [20] of 0.36 s⁻¹ µM⁻¹ and a kcat/Km [21] of 11.9 s⁻¹ µM⁻¹. It also gave a kcat/Km [22] of 1.05 s⁻¹ µM⁻¹, a kcat/Km [23] of 0.04 s⁻¹ µM⁻¹ and a kcat/Km [24] of 5.25 s⁻¹ µM⁻¹. It also gave a kcat/Km [25] of 3.87 s⁻¹ µM⁻¹, a kcat/Km [26] of 25.9 s⁻¹ µM⁻¹ and a kcat/Km [27] of 1.14 s⁻¹ µM⁻¹. The Km [28] was 40 µM, the kcat [28] was 1.5 s⁻¹ and the Km [29] was 14 µM. It also gave a kcat [29] of 5 s⁻¹, a Km [30] of 24 µM and a kcat [30] of 286 s⁻¹. It also gave a Km [31] of 20 µM, a kcat [31] of 21 s⁻¹ and a Km [32] of 35 µM. It also gave a kcat [32] of 1.3 s⁻¹, a Km [33] of 86 µM and a kcat [33] of 452 s⁻¹. For the same molecule, the Km [34] was 8 µM, the kcat [34] was 31 s⁻¹ and the Km [35] was 21 µM. The kcat [35] was 543 s⁻¹, the Km [36] was 7 µM and the kcat [36] was 8 s⁻¹.
